Data published in ChEMBL document CHEMBL4342473, “Lead Optimization of Benzoxazolone Carboxamides as Orally Bioavailable and CNS Penetrant Acid Ceramidase Inhibitors” (J Med Chem, 2020).
Activity calls are given as the source filed them. No cut-off for these calls is given here.

Columns and labels:
[1] = target: T1, Sphingomyelin phosphodiesterase (Homo sapiens) (UniProt P17405); experiment: Inhibition of human full length ASM at 1 to 10 uM using HMU-PC as fluorogenic substrate incubated for 45 mins by fluorescence based assay
T1 sequence (whole entry): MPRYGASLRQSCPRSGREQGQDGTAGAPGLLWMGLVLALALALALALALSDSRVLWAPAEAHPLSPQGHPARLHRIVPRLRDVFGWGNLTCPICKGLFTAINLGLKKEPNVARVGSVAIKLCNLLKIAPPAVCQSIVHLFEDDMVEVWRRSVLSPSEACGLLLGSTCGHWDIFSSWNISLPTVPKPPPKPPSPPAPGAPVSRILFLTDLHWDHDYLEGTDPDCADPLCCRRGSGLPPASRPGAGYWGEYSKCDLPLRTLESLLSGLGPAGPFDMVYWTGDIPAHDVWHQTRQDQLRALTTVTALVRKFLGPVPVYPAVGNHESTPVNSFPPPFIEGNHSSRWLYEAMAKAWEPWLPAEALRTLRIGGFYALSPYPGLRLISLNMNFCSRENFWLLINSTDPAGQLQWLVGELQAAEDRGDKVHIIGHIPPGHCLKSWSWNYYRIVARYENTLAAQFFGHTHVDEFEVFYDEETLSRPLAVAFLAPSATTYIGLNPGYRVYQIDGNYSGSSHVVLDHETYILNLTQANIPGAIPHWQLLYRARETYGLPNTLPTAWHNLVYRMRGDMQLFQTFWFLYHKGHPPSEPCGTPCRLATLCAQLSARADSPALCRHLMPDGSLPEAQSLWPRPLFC

[2] = target: T2, Monoglyceride lipase (Homo sapiens) (UniProt Q99685); experiment: Inhibition of recombinant human MAGL at 1 to 10 uM using 4-nitrophenylacetate as substrate preincubated for 5 mins followed by substrate addition and measured after 10 mins by colorimetric method
T2 sequence (whole entry): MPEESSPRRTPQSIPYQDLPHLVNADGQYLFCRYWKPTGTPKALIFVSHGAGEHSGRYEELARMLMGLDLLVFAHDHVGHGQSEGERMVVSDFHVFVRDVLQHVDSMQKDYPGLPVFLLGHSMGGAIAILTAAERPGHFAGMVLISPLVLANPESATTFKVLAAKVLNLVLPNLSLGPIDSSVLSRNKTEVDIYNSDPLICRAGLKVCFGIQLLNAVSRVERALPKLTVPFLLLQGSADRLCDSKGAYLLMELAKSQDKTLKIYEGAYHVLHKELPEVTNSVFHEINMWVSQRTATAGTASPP

[3] = target: T3, Acid ceramidase (Homo sapiens) (UniProt Q13510); experiment: Inhibition of acid ceramidase in human SH-SY5Y cells using N-lauroyl ceramide as substrate measured after 3 hrs by LC/MS analysis; format: cell-based
T3 sequence (whole entry): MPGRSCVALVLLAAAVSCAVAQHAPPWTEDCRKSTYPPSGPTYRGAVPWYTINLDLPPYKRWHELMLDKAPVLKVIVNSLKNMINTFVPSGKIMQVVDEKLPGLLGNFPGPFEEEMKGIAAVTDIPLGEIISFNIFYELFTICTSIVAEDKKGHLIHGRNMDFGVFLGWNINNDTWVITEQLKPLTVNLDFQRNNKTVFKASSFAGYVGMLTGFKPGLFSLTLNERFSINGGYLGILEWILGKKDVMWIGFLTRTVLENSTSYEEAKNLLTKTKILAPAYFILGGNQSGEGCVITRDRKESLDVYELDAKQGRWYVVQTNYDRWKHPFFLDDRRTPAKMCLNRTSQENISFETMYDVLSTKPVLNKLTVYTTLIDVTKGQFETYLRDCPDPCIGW
In short: (§1)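 SH-SY5Y neuroblastoma cells exposed 3 h to 1, 2.5, 5 and 10 μM; AC activity by LC/MS-based assay; ceramide species, sphingosine, SM and HexCer (d18:1/16:0) quantified by LC/MS; means ± S.E.M. of at least six determinations, experiment repeated twice.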

[4] = target: T3, Acid ceramidase (Homo sapiens); experiment: Inhibition of acid ceramidase in human SH-SY5Y cells assessed as increase in intracellular accumulation of Cer (d18:0/16:0) measured after 3 hrs by LC/MS analysis; format: cell-based; in short: as §1
[5] = target: T3, Acid ceramidase (Homo sapiens); experiment: Inhibition of acid ceramidase in human SH-SY5Y cells assessed as decrease in sphingosine level measured after 3 hrs by LC/MS analysis; format: cell-based; in short: as §1
[6] = target: T3, Acid ceramidase (Homo sapiens); experiment: Inhibition of acid ceramidase in human SH-SY5Y cells assessed as increase in intracellular accumulation of Cer (d18:1/16:0) at 10 uM measured up to 6 hrs by LC/MS analysis; format: cell-based
In short: (§2)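 Human neuroblastoma SH-SY5Y cells incubated with compound at 10 μM for 30 min, 1 h, 3 h and 6 h; AC activity by LC/MS-based activity assay; Cer (d18:0/16:0), Cer (d18:1/16:0), sphingosine, SM (d18:1/16:0) and HexCer (d18:1/16:0) quantified by LC/MS.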

[7] = target: T3, Acid ceramidase (Homo sapiens); experiment: Inhibition of acid ceramidase in human SH-SY5Y cells assessed as change in intracellular accumulation of SM (d18:1/16:0) up to 10 uM measured after 3 hrs by LC/MS analysis; format: cell-based; in short: as §1
[8] = Unbound drug level in brain of twitcher mouse model of Krabbe's disease at 90 mg/kg,ip administered once daily for 20 days measured 1 hr post-last dose; format: ADME, organism-based; conditions: in vivo
In short: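 Twitcher mice dosed i.p. once daily for 20 days, sacrificed 1 h after last dose (day 20); drug measured in plasma and brain; unbound levels from unbound fractions (mean of two technical replicates); N = 3 males + 3 females per group.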

[9] = target: T4, Acid ceramidase (Homo sapiens, UniProt Q13510); experiment: Time-dependent inhibition of human acid ceramidase expressed in HEK293 cells using Rbm14-12 as substrate by fluorescence assay; format: cell-based
T4 sequence (Q13510 whole entry): T3 sequence (whole entry)
In short: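 hAC-enriched lysates with fluorogenic substrate Rbm 14-12; vehicle 1% DMSO; time-dependent inhibition analysed for ki/KI and ki; two independent experiments, each in two technical replicates.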

[10] = target: T3, Acid ceramidase (Homo sapiens); experiment: Inhibition of acid ceramidase in human SH-SY5Y cells at 10 uM using N-lauroyl ceramide as substrate by LC/MS analysis; format: cell-based; conditions: TDE = time-dependent effect; in short: as §2
[11] = Ratio of unbound drug level in brain of C57BL/6J/129SvEV mouse model of Gaucher's disease at 90 mg/kg, ip administered once daily for 14 days measured 1 hr post-last dose to EC50 for inhibition of acid ceramidase in Krabbe's disease patient-derived primary fibroblasts; format: organism-based; conditions: in vivo
In short: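 Gaucher-model 4L;C* mice (N = 4–8, mixed sexes) got 30 or 90 mg kg–1 i.p. once daily for 14 days from postnatal day 5 and were sacrificed 1 h after the day-14 dose. Compound levels were measured in plasma and brain, and unbound brain level came from brain fraction unbound (two technical replicates). The reference EC50 was from Krabbe patient primary fibroblasts incubated 2 h across concentrations (two independent experiments, duplicates).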

[12] = Ratio of unbound drug level in brain of twitcher mouse model of Krabbe's disease at 90 mg/kg,ip administered once daily for 20 days measured 1 hr post-last dose to EC50 for inhibition of acid ceramidase in Krabbe's disease patient-derived primary fibroblasts; format: organism-based; conditions: in vivo
In short: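 Twitcher mice (3 males + 3 females per group) got 30 or 90 mg kg–1 i.p. once daily for 20 days from postnatal day 10 and were sacrificed 1 h after the day-20 dose. Plasma and brain levels were measured, and unbound brain level came from brain fraction unbound (two technical replicates). The EC50 was from Krabbe patient primary fibroblasts exposed 2 h to a concentration series (two independent experiments, duplicates).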

CC(C)CNC(=O)n1c(=O)oc2cc(C3CCN(C)CC3)ccc21
inhibition [1]: inactive
inhibition [2]: inactive
inhibition [3]: Dose-dependent effect
inhibition [4]: Dose-dependent effect
inhibition [5]: Dose-dependent effect
inhibition [6]: Active
inhibition [7]: inactive
Drug uptake(free) [8]: 2.15 µM
kinact [9]: 0.15 min⁻¹
inhibition [10]: Tde
Ratio [11]: 6.4
Ratio [12]: 5.2
